Screens deposited in PubChem BioAssay by several laboratories.
Tb MetRS inh: T. brucei MetRS inhibitors, primary screen, biochemical, luminescence; methionyl-tRNA synthetase (Trypanosoma brucei brucei); purified T. brucei MetRS, ATP depletion, Kinase-Glo luminescence; inhibition, % at 11.9 µM; hit rate 0.4% among 360,000;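 active means inhibition above a per-plate cutoff of the control wells' mean inhibition plus 3 SD, cut at about 5.5% in these data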;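 further: 0% = DMSO wells median and 100% = median of wells with control inhibitor compound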
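Material: parasite MetRS enzyme / Replication: singlicate, one well per compound / Signal: luminescence of leftover ATP / Schedule: 2 h aminoacylation at 25 °C after 15 min preincubation / Medium: HEPES-MgCl2-KCl buffer plus DTT, spermine, BSA, pyrophosphatase / Doses: 11.9 µM single point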
V-ATPase pHluor: regulators of yeast V-ATPase proton pumping, primary screen, pHLuorin cytosolic pH fluorescence. S. cerevisiae. response, % at 10 µM. AID 504577, 2011. hit rate 0.37% among 350,000; in the data active means response mostly above about 7.3%, no sharp cut-off; inactive means mostly below about 5.4%; further: actives read high
CHOP inhibitor: inhibitors of CHOP promoter induction, primary screen, cell-based, unfolded protein response, luciferase reporter | CHO-K1 CHOP-promoter luciferase, tunicamycin-induced, 15-18 h | inhibition, % at 10 µM | hit rate 3.8% among 220,000;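 active means compounds that reduced the stress-induced luciferase reporter signal by more than about 70% of percent inhibition, limit read from the data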;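 further: 0% = tunicamycin plus vehicle and 100% = wells without tunicamycin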
UPR XBP1 act: activators of adaptive XBP1 UPR arm, primary screen, cell-based, CHO-XBP1 luciferase reporter, luminescence, uHTS | AID 463104, 2010 | hit rate 0.33% among 330,000 | IRE1-XBP1 UPR activation; percent of tunicamycin response, DMSO as zero | activation, % at 20 µM;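 active means versus positive control, 20 µM dose yields 30% or more activation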;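 further: 100% = tunicamycin at 10 µg/mL and 0% = DMSO only wells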
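Material: CHO cell line with stable XBP1 luciferase reporter; buffer or medium: F12 medium containing 10% fetal bovine serum; compound: single point, 20 µM final compound, 1% DMSO; incubation: 6 h treatment, 37 °C; measured by: glow luminescence from Steady-Glo reagent; evaluation: activation, % of tunicamycin; control set: tunicamycin high, DMSO low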
CHOP UPR activ: activators of apoptotic CHOP UPR arm, primary screen, cell-based, CHO-CHOP luciferase reporter, luminescence, uHTS; UPR activation; percent of tunicamycin response over DMSO baseline; activation, % at 10 µM; hit rate 0.34% among 330,000; AID 449763, 2010;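 active means at 10 µM dose, activation of 40% or more, normalized to positive control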;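 further: 100% = tunicamycin at 10 µg/mL and 0% = DMSO alone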
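System: CHO-CHOP luciferase reporter cell line | Buffer or medium: F12 medium containing 10% fetal bovine serum | Doses: One dose, 10 µM in 0.5% DMSO | Times: 6 h compound exposure at 37 °C after overnight seeding | Signal: Luciferase luminescence | Read-out: % activation vs tunicamycin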
CHOP confirm: retest of CHOP induction inhibitors, confirmation, cell-based; shares compounds with CHOP inhibitor; inhibition, % at 10 µM; hit rate 45% among 2,100; CHO-CHOP promoter luciferase reporter, tunicamycin-induced, luminescence; AID 504437, 2011;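 active means mean of three repeat readings of reporter signal inhibition above a set limit, cut at about 70% in these data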;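 further: 0% = tunicamycin plus vehicle and 100% = wells lacking tunicamycin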
CHOP UPR conf: activators of apoptotic CHOP UPR arm, confirmation, cell-based, CHO-CHOP luciferase reporter, single concentration; hit rate 64% among 1,000; CHO-CHOP cells, CHOP-luciferase reporter luminescence; percent of tunicamycin response, DMSO as zero; activation, % at 10 µM; shares compounds with CHOP UPR activ; AID 463112, 2010; in the data active means activation above about 33%;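 further: 0% = DMSO wells and 100% = tunicamycin 10 µg/mL wells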
Starred values were filed as active, the others as inactive; / = not tested or not shown. Shown is part of a subset that was picked to be rich in hits.

SMILES	Tb MetRS inh	V-ATPase pHluor	CHOP inhibitor	UPR XBP1 act	CHOP UPR activ	CHOP confirm	others
O=c1[nH]c(/C=C/c2cccc3ccccc23)nc2ccccc12	-0.2	-6.4	-25.9	0.1	3.3	/
CC(OC(=O)C1CC1)C(=O)Nc1cc(C(F)(F)F)ccc1Cl (stereo not drawn)	-0.4	-1.7	2.0	-0.2	-1.7	/
O=c1[nH]c(=O)n(Cc2ccco2)c2c1C(C(F)(F)F)(C(F)(F)F)N=C(c1ccc(F)cc1)N2	-0.8	-4.1	100.5*	4.9	3.7	86.8*
Cc1ccc(C2CC2c2n[nH]c(=S)n2-c2ccc(C)cc2)cc1 (stereo not drawn)	-0.6	-4.9	100.4*	0.4	-0.5	0.0
c1cc2c(cc1C1CCCCC1)c1c3n2CCCNC3CCC1 (stereo not drawn)	-0.6	-3.1	/	7.8	32.2	-44.5
CC(=O)C1=C(c2ccc(Br)cc2)C(=O)c2ccccc2C1=O	0.1	-1.1	109.6*	/	/	107.7*
CN(C)C(CNC(=O)C1CC(=O)N(c2cccc(C(F)(F)F)c2)C1)c1ccccc1 (stereo not drawn)	0.3	/	/	/	/	/
O=C(NCc1nc(-c2ccc(C(F)(F)F)cc2)no1)Nc1cc(Cl)cc(Cl)c1	-0.8	0.8	102.0*	0.5	2.2	109.3*
C[C@H](O)[C@@H]1C(=O)N2CCc3c([nH]c4ccccc34)[C@@H]2C[C@@H]1N(C)C(=O)Nc1cccc2ccccc12	0.6	/	/	/	/	/
O=C(NC(=C(Cl)Cl)S(=O)(=O)c1ccc(Cl)cc1)c1ccccc1	-0.4	-0.3	3.0	1.7	13.3	/
CCCCN=c1scc(-c2ccc3c(c2)NC(=O)CO3)n1N=C1CCCC1	-0.5	3.9	106.0*	-0.4	0.0	105.1*
COCCCNC(=S)Nc1ccc(CC(=O)O)cc1	-0.5	-3.7	12.9	-2.5	-1.1	/
O=C(Nc1ccc(Cc2ccncc2)cc1)c1ccc(Cl)c([N+](=O)[O-])c1	-0.8	0.9	19.6	-2.7	-10.2	/
C=C1C(=O)O[C@@H]2[C@H]1[C@@H](OC(=O)/C(C)=C/C)C/C(C)=C\C(=O)/C=C(\C)[C@@H]2O	-0.2	3.0	107.4*	-7.2	13.8	68.6
N#CC1=C(N)C(C#N)(C#N)C(c2cccnc2)C2CC(c3ccccc3)CC=C12 (stereo not drawn)	-0.9	1.6	96.3*	-4.3	0.3	32.7
Cc1ccc(S(=O)(=O)N2C3CC(c4ccccc4)N(S(=O)(=O)c4ccccc4Cl)CC3C(=O)C[C@H]2c2ccccc2)cc1 (stereo partly drawn)	-0.3	/	/	/	/	/
CN(C)c1ccc(C(CNS(=O)(=O)c2ccc(F)cc2)c2c[nH]c3ccccc23)cc1 (stereo not drawn)	-0.3	-1.9	107.0*	-1.9	-0.8	18.8
O=S(=O)(NCC(Nc1ccc(Cl)cc1)c1ccccc1)c1ccccc1 (stereo not drawn)	0.1	-2.1	98.6*	-2.5	-1.2	22.3
Cc1ccc2nc(N3CCC(C(=O)O)CC3)nc(-c3ccccc3)c2c1	-0.4	-1.6	-1.4	1.6	-2.0	/
O=[N+]([O-])c1cc(S(=O)(=O)C(F)(F)F)ccc1Sc1nc2ccccc2[nH]1	0.9	3.6	107.9*	-8.8	42.9*	123.8*	CHOP UPR conf=4.8
Cc1cccc(NC(=O)CSc2nc(=O)n(CCCN3CCOCC3)c3c2CCCC3)c1C	0.4	-2.3	/	/	/	/
Cn1c(=O)c2c(nc(Sc3ncnn3CC(=O)NC(C)(C)C)n2C)n(C)c1=O	1.2	3.5	100.5*	-3.5	1.3	15.2
O=Cc1cn(-c2ccccc2)nc1-c1ccccc1	-0.3	-2.3	/	1.3	6.1	/
COC(=O)c1cccc(NC(=O)NC23CC4CC(CC(C4)C2)C3)c1	-0.2	-0.5	100.6*	1.1	0.0	-41.6
CCOC(=O)C1(C)CCN1C(=O)CSc1ccccc1 (stereo not drawn)	-0.4	/	/	/	/	/
